Numbered stars: 1 amine (or outer) side, 2 acyl side, 3 side chain; on linkers, the order of the positions; unused ones are H or OH. Square brackets hold non-standard residues; d marks the D form. Peptide text beside a SMILES is read from it. X7 = CCNC(=N)NCCC[C@H](N)C(=O)/N=C(/N)NCCC[C@H](N[*:1])C(=O)[*:2]; X9 = NC1=NCCN1CCC[C@H](N[*:1])C(=O)[*:2]; Tle = CC(C)(C)[C@H](N)C(=O)O; hLys = NCCCCC[C@H](N)C(=O)O

A short description of data set [1]: Plasma half life in rat serum. The data set is classed as ADME, organism-based.
Data set [2] concerns the target Neurotensin receptor type 1 (Homo sapiens, UniProt P30989). Kind of data set: Evaluated for binding affinity by inhibiting binding of [125I]-Tyr(3)-NT to human Neurotensin receptor 1.
Data set [3] addresses Neurotensin receptor type 2 (Homo sapiens, UniProt O95665). Description: Evaluated for binding affinity by inhibiting binding of [125I]Tyr(3)-NT to human Neurotensin receptor 2.
The target of another data set is T1, Sortilin (Homo sapiens, UniProt Q99523).
T1 sequence (Q99523 whole entry): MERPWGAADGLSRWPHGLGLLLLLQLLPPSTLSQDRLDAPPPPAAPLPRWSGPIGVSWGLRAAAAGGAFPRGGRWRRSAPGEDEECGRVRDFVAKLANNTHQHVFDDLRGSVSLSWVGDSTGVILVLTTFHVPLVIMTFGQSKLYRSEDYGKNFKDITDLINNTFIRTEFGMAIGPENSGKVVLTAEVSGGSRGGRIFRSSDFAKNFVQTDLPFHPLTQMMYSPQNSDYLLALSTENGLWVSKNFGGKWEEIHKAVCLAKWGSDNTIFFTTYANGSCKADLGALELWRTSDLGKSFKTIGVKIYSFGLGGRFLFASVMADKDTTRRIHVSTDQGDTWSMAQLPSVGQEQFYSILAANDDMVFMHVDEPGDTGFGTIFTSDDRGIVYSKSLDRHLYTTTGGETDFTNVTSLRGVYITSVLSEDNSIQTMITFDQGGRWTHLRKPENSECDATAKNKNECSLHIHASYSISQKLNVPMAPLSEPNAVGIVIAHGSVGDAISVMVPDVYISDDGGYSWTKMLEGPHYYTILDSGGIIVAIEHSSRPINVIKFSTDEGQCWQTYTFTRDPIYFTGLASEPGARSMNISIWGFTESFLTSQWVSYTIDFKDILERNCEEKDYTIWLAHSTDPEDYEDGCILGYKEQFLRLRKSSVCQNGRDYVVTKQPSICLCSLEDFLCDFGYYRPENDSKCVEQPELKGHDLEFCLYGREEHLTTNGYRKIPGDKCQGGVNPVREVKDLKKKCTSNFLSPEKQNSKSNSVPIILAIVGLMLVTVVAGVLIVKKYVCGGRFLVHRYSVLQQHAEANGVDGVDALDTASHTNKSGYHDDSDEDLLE
Kind of data set: Evaluated for binding affinity by inhibiting binding of [125I]Tyr(3)-NT to human Neurotensin receptor 3. In a few lines:
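Whole cells (2 × 10^5) transiently expressing human NTR-3, ~60 h post-transfection. Equilibrated 10 min in Earle's Tris-HEPES pH 7.5 with 0.1% glucose and 0.1% BSA, then incubated 30 min at 37 °C with 0.4 nM 125I-Tyr(3)-NT, 0.8 mM 1,10-phenanthroline and increasing peptide. Washed, lysed in 0.1 N NaOH, gamma-counted. Nonspecific binding with 1 µM NT. IC50 taken.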

Chain of Neurotensin receptor type 1 (P30989 whole entry): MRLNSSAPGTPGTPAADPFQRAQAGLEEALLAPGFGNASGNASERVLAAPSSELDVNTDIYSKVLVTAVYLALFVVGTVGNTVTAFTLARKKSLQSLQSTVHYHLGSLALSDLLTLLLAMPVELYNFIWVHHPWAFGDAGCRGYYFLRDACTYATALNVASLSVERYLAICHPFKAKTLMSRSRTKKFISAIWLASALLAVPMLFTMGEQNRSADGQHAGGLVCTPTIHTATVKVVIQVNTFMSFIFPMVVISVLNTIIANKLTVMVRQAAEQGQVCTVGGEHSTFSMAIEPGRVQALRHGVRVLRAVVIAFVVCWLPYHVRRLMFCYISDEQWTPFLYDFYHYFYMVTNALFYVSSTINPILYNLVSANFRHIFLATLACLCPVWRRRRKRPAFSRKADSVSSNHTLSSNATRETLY
Chain of Neurotensin receptor type 2 (O95665 whole entry): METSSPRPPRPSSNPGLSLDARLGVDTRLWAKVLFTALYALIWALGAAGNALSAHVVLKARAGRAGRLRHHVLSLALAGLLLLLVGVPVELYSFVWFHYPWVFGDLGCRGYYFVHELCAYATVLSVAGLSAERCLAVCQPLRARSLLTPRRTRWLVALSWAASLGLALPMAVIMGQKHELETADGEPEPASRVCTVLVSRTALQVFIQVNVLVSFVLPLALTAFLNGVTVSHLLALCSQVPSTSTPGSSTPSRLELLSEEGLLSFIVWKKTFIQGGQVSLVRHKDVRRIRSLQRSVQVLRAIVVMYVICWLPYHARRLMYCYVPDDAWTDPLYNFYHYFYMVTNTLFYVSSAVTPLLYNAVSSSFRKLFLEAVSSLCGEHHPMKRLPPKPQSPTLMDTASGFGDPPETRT

In general, half-life refers to the time in which the quantity being followed falls by half. Higher therefore signals slow decline. A word on the IC50: it is the point on the concentration scale where inhibition reaches its midpoint. Compound `CC[C@H](C)[C@H](NC(=O)[C@H](Cc1ccc(O)cc1)NC(=O)[C@@H]1CCCN1C(=O)[C@@H](N)CCC/N=C(/N)NC(=O)[C@@H](N)CCCN=C(N)N)C(=O)N[C@@H](CC(C)C)C(=O)O` showed a half-life in data set [1] of 2.9 h. The IC50 was 0.4 nM in data set [2], 0.9 nM in data set [3] and 1740 nM at Sortilin.
`CC[C@H](C)[C@H](NC(=O)[C@H](Cc1ccc(O)cc1)NC(=O)[C@@H]1CCCN1C(=O)[C@@H](N)CCC/N=C(/N)NC(=O)[C@@H](N)CCCCN(C)C)C(=O)N[C@@H](CC(C)C)C(=O)O` came in with a half-life in data set [1] of 2.12 h. The values for the IC50 (in data set [2]; in data set [3]; on Sortilin) were 0.4 nM, 2.8 nM and 1620 nM, respectively.
Compound `CC[C@H](C)[C@H](NC(=O)[C@H](Cc1ccc(O)cc1)NC(=O)[C@@H]1CCCN1C(=O)[C@@H](N)CCCNC(=N)NC(=O)[C@@H](N)CCCCC[N+](C)(C)C)C(=O)N[C@@H](CC(C)C)C(=O)O` yielded a half-life in data set [1] of 1.72 h. In addition, the half-inhibitory concentration (IC50) in data set [2] is 0.51 nM; in data set [3], 3.1 nM; on Sortilin, 550 nM.
On to `CC[C@H](C)[C@H](NC(=O)[C@H](Cc1ccc(O)cc1)NC(=O)[C@@H]1CCCN1C(=O)[C@@H](N)CCCN=C(N)NC(=O)[C@@H](N)CCCNC)C(=O)N[C@@H](CC(C)C)C(=O)O`, for which the IC50 in data set [3] was 3.5 nM; at Sortilin it was 640 nM.
Take `CC[C@H](C)[C@H](NC(=O)[C@H](Cc1ccc(O)cc1)NC(=O)[C@@H]1CCCN1C(=O)[C@@H](N)CCC/N=C(/N)NC(=O)[C@@H](N)CCCN(C)C)C(=O)N[C@@H](CC(C)C)C(=O)O`: the half-inhibitory concentration (IC50) was 5.1 nM in data set [3] and 480 nM on Sortilin.
In data set [1], `CC[C@H](C)[C@H](NC(=O)[C@H](Cc1ccc(O)cc1)NC(=O)[C@@H]1CCCN1C(=O)[C@@H](N)CCC/N=C(/N)NC(=O)[C@@H](N)CCCCCNC)C(=O)N[C@@H](CC(C)C)C(=O)O` displayed a half-life of 3.52 h. For the same compound, the IC50 amounted to 0.52 nM in data set [2], 6.9 nM in data set [3] and 400 nM on Sortilin.
In the same order, the values of `CC[C@H](C)[C@H](NC(=O)[C@H](Cc1ccc(O)cc1)NC(=O)[C@@H]1CCCN1C(=O)[C@@H](N)CCC/N=C(/N)NC(=O)[C@@H](N)CCCCCN(C)C)C(=O)N[C@@H](CC(C)C)C(=O)O` are 2.1 h, 0.28 nM, 3.5 nM and 700 nM.
`CCNC(=N)NCCC[C@H](N)C(=O)N[C@@H](CCCNC(=N)N)C(=O)N1CCC[C@H]1C(=O)N[C@@H](Cc1ccc(O)cc1)C(=O)N[C@H](C(=O)N[C@@H](CC(C)C)C(=O)O)[C@@H](C)CC` gave a half-life in data set [1] of 0.525 h.
Regarding `CC[C@H](C)[C@H](NC(=O)[C@H](Cc1ccc(O)cc1)NC(=O)[C@@H]1CCCN1C(=O)[C@@H](N)CCC/N=C(/N)NC(=O)[C@@H](N)CCCCNC)C(=O)N[C@@H](CC(C)C)C(=O)O`, the half-life in data set [1] was determined as 2.13 h. Further, the half-inhibitory concentration (IC50) is 0.34 nM in data set [2], 1.8 nM in data set [3] and 1150 nM at Sortilin.
On the same counts, the results for `CC[C@H](C)[C@H](NC(=O)[C@H](Cc1ccc(O)cc1)NC(=O)[C@@H]1CCCN1C(=O)[C@@H](N)CCC/N=C(/N)NC(=O)[C@@H](N)CCCCCN)C(=O)N[C@@H](CC(C)C)C(=O)O` are 2.55 h, 0.38 nM, 0.7 nM and 1200 nM.
For the compound `CC[C@H](C)[C@H](NC(=O)[C@H](Cc1ccc(O)cc1)NC(=O)[C@@H]1CCCN1C(=O)[C@@H](N)CCC/N=C(/N)NC(=O)[C@@H](N)CCCN1CCN=C1N)C(=O)N[C@@H](CC(C)C)C(=O)O`, the values for the IC50 (in data set [3]; at Sortilin) were 0.23 nM and 590 nM, respectively.
Take `CC[C@H](C)[C@H](NC(=O)[C@H](Cc1ccc(O)cc1)NC(=O)[C@@H]1CCCN1C(=O)[C@@H](N)CCCN=C(N)NC(=O)[C@@H](N)CCCN)C(=O)N[C@@H](CC(C)C)C(=O)O`: the half-life in data set [1] was 2.23 h. In addition, the concentration for half-maximal inhibition (IC50) is 0.59 nM in data set [2], 3 nM in data set [3] and 1400 nM at Sortilin.
In data set [1], `CC[C@H](C)[C@H](NC(=O)[C@H](Cc1ccc(O)cc1)NC(=O)[C@@H]1CCCN1C(=O)[C@H](CCCNC(=N)N)NC(=O)[C@@H](N)CCCNC(=N)N)C(=O)N[C@@H](CC(C)C)C(=O)O` came in with a half-life of 0.0983 h.
For the compound `CC[C@H](C)[C@H](NC(=O)[C@H](Cc1ccc(O)cc1)NC(=O)[C@@H]1CCCN1C(=O)[C@@H](N)CCCN=C(N)NC(=O)[C@@H](N)CCCCN)C(=O)N[C@@H](CC(C)C)C(=O)O`, in data set [1], the half-life was 2.27 h. Besides, the concentration for half-maximal inhibition (IC50) in data set [2] turned out to be 0.3 nM; in data set [3] it was 2.1 nM; on Sortilin, 512 nM.
Take `CC[C@H](C)[C@H](NC(=O)[C@H](Cc1ccc(O)cc1)NC(=O)[C@@H]1CCCN1C(=O)[C@H](CCCNC(=N)N)NC(=O)[C@@H](N)CCCN=C(N)NC)C(=O)N[C@@H](CC(C)C)C(=O)O`: the half-life in data set [1] was 0.237 h.
As to `CC[C@H](C)[C@H](NC(=O)[C@H](Cc1ccc(O)cc1)NC(=O)[C@@H]1CCCN1C(=O)[C@@H](N)CCCN=C(N)NC(=O)[C@@H](N)CCCN=C(N)NC)C(=O)N[C@@H](CC(C)C)C(=O)O`, the figures for the IC50 (in data set [3]; at Sortilin) were 0.67 nM and 720 nM, respectively.
As for `CC(C)C[C@H](NC(=O)[C@@H](NC(=O)[C@H](Cc1c[nH]c2ccccc12)NC(=O)[C@@H]1CCCN1C(=O)[C@@H](N)CCCN=C(N)NC(=O)[C@@H](N)CCCCCN)C(C)(C)C)C(=O)O` (H-R(hLys)PW[Tle]L-OH), in data set [1], the half-life is more than 24 h. The IC50 was determined as 133 nM in data set [2], 500 nM in data set [3] and 53700 nM at Sortilin.
Regarding `CC(C)C[C@H](NC(=O)[C@@H](NC(=O)[C@H](Cc1ccc(O)cc1)NC(=O)[C@@H]1CCCN1C(=O)[C@@H](N)CCCN=C(N)NC(=O)[C@@H](N)CCCCCN)C(C)(C)C)C(=O)O` (H-R(hLys)PY[Tle]L-OH), the IC50 in data set [3] was 11.1 nM; at Sortilin it was 4000 nM.
In the same order, the values of `CCNC(=N)NCCC[C@H](N)C(=O)/N=C(/N)NCCC[C@H](N)C(=O)N1CCC[C@H]1C(=O)N[C@@H](Cc1ccc(O)cc1)C(=O)N[C@H](C(=O)N[C@@H](CC(C)C)C(=O)O)[C@@H](C)CC` (H-[X7]PYIL-OH) are 0.3 nM and 480 nM.
Compound `CC[C@H](C)[C@H](NC(=O)[C@H](Cc1ccc(O)cc1)NC(=O)[C@@H]1CCCN1C(=O)[C@H](CCCNC(=N)N)NC(=O)[C@@H](N)CCCN1CCN=C1N)C(=O)N[C@@H](CC(C)C)C(=O)O` (H-[X9]RPYIL-OH) had a half-life in data set [1] of 0.275 h.
As for `CC(C)C[C@H](NC(=O)[C@@H](NC(=O)[C@H](Cc1ccc(O)cc1)NC(=O)[C@@H]1CCCN1C(=O)[C@H](CCCNC(=N)N)NC(=O)[C@@H](N)CCCCCN)C(C)(C)C)C(=O)O` (H-[hLys]RPY[Tle]L-OH), the half-life in data set [1] is more than 24 h. The compound also had an IC50 in data set [2] of 5.71 nM.
